In paper PMC6072596 (Molecular cancer therapeutics, 2018):
Values joined by “and” are separate entries in the source; they are usually repeats but may differ in a detail not shown here. Identical values can stand only once.

Experiments:
[1] = tested on: ATM targets including p53-S15, KAP1-S824, and ATM auto-phosphorylation at S1981; assay: Western blotting of ATM target phosphorylation; format: cell-based; details: western blot
How it was run: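 Mouse GL261 cells were irradiated (5 Gy) or not and exposed to test compound 0.3, 1 or 3 µM, or KU-60019 3 µM as reference ATM inhibitor, or neither. Extracts were western blotted for p-p53 S15 and p-KAP1 S824, with GAPDH or KAP1 as loading controls, using Dylight-800 anti-rabbit and Alexa Fluor-680 anti-mouse secondaries.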

human glioma T98G cells = assay: Radiosurvival colony-forming ability; format: cell-based; details: compared with KU-60019
How it was run: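 T98G human glioma cells came from ATCC and grew in DMEM with 10% FBS and penicillin-streptomycin at 37°C, 5% CO2. Cultures were kept no longer than 2 months and tested mycoplasma-negative. Radiosensitization was scored as colony-forming ability after irradiation, with a reference ATM inhibitor run alongside.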

GL261 orthotopic glioma = assay: Syngeneic orthotopic mouse glioma model GL261/C57bl6, survival with radiation; format: in vivo
[2] = tested on: human HCT116 colon carcinoma cells; assay: CFA radiosurvival of isogenic HCT116 cells; format: cell-based; details: HCT116 p53+/+ cells versus mutant p53 cells
mouse GL261 glioma cells = assay: Mitotic catastrophe triple staining; format: cell-based; details: 24 hr
How it was run: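 GL261 cells on chamber slides (DMEM, 10% FBS, 37°C, 5% CO2) were treated with test compound 3 µM and/or 2 Gy, or left untreated. Fixed at 24 hr and immunostained for γ-H2AX, p-(S10)-histone H3 and cleaved caspase 3, with DAPI counterstain; confocal imaging. Triple-positive cells were counted as mitotic catastrophe and expressed as a fraction of all cells.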

U87/shp53 cells [3] = assay: Radiosensitization of U87/shp53 versus parental U87/puro cells; format: cell-based, human; details: AZ32 3 µM
[4] = tested on: human glioma cell lines LN18, U1242, T98G, DBTRG, U87MG; assay: Radiosurvival of human glioma cell line panel with AZ32; format: cell-based; details: LN18, U1242, T98G (mutant p53), U87MG (wild-type p53)
[5] = tested on: human HCT116 colon carcinoma cells; assay: Aberrant mitoses in isogenic HCT116 cells; format: cell-based; details: HCT116 p53−/− cells
[6] = tested on: pp53 (S15), pKAP1 (S824) in mouse glioma GL261 cells; assay: Western blotting of DDR in GL261 cells; format: cell-based; details: 5 Gy, AZ32 0.3, 1 or 3 µM
How it was run: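 Mouse GL261 glioma cells, grown in DMEM with 10% FBS, got 5 Gy or no irradiation plus test compound (0.3, 1 or 3 µM), reference ATM inhibitor (3 µM) or neither. Extracts were western blotted for p-p53 Ser15 and p-KAP1 Ser824, with GAPDH or KAP1 as loading controls. Detection used Dylight-800 anti-rabbit and Alexa Fluor-680 anti-mouse secondaries.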

[7] = Tolerability of AZ32 plus head irradiation in mice; format: in vivo; details: C57bl6 mice, AZ32 and 2×5 Gy conformal SARRP
Cell permeability = format: in vitro ADME
[8] = tested on: intracranial NCI-H2228 (BM) tumors; assay: NCI-H2228 non-small cell lung cancer brain metastasis model, survival; format: in vivo, mouse; details: nude mice, AZ32 50 mg/kg BID
How it was run: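 Luciferase-expressing NCI-H2228 lung cancer cells, grown in DMEM with 10% FBS, were implanted in the brains of nude mice. Mice were randomized to vehicle, radiation alone, test compound 50 mg/kg BID alone, or test compound plus radiation. Tumours were tracked by bioluminescence imaging and survival was followed.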

U87/shp53 cells [9] = assay: Live cell imaging of aberrant mitoses in U87/shp53 versus parental cells; format: cell-based, human; details: AZ32 3 µM, 5 Gy, time-lapse 16 hrs
How it was run: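 U87 cells expressing H2B-mCherry and EGFP-Centrin2 were transduced with shp53 pLKO.1 puro or pBabe-puro, puromycin-selected and FACS-sorted mCherry+/EGFP+. They were grown 48–72 hr on glass-bottom dishes, given test compound 3 µM before 5 Gy, then imaged by spinning-disk confocal every 7 min from 2 hr post-IR for 16 hr. Aberrant mitoses were scored visually from chromatin and/or centrosome morphology.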

[10] = Mouse oral exposure: plasma and brain; format: in vivo; details: from Kpuu of Table 1
mouse GL261 cells = assay: Radiosurvival colony-forming assay, GL261; format: cell-based; details: AZ32 3 µM, 2 and 4 Gy
How it was run: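 Clonogenic radiosurvival in mouse GL261 cells grown in DMEM with 10% FBS. Cells were diluted and plated, exposed to test compound 3 µM or not, and irradiated at 0, 2 or 4 Gy. After about 2 weeks, colonies were stained with crystal violet and those of more than 50 cells were counted.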

ATR = ATR (Homo sapiens, UniProt Q13535); assay: Kinase selectivity, biochemical PIKK enzyme activity: ATR
pS1981ATM = pS1981ATM (Homo sapiens, UniProt Q13315); assay: ATM cell assay; format: cell-based; details: read-out: pS1981ATM IC50 (ATM cell IC50)

ATR, sequence (Q13535 whole entry): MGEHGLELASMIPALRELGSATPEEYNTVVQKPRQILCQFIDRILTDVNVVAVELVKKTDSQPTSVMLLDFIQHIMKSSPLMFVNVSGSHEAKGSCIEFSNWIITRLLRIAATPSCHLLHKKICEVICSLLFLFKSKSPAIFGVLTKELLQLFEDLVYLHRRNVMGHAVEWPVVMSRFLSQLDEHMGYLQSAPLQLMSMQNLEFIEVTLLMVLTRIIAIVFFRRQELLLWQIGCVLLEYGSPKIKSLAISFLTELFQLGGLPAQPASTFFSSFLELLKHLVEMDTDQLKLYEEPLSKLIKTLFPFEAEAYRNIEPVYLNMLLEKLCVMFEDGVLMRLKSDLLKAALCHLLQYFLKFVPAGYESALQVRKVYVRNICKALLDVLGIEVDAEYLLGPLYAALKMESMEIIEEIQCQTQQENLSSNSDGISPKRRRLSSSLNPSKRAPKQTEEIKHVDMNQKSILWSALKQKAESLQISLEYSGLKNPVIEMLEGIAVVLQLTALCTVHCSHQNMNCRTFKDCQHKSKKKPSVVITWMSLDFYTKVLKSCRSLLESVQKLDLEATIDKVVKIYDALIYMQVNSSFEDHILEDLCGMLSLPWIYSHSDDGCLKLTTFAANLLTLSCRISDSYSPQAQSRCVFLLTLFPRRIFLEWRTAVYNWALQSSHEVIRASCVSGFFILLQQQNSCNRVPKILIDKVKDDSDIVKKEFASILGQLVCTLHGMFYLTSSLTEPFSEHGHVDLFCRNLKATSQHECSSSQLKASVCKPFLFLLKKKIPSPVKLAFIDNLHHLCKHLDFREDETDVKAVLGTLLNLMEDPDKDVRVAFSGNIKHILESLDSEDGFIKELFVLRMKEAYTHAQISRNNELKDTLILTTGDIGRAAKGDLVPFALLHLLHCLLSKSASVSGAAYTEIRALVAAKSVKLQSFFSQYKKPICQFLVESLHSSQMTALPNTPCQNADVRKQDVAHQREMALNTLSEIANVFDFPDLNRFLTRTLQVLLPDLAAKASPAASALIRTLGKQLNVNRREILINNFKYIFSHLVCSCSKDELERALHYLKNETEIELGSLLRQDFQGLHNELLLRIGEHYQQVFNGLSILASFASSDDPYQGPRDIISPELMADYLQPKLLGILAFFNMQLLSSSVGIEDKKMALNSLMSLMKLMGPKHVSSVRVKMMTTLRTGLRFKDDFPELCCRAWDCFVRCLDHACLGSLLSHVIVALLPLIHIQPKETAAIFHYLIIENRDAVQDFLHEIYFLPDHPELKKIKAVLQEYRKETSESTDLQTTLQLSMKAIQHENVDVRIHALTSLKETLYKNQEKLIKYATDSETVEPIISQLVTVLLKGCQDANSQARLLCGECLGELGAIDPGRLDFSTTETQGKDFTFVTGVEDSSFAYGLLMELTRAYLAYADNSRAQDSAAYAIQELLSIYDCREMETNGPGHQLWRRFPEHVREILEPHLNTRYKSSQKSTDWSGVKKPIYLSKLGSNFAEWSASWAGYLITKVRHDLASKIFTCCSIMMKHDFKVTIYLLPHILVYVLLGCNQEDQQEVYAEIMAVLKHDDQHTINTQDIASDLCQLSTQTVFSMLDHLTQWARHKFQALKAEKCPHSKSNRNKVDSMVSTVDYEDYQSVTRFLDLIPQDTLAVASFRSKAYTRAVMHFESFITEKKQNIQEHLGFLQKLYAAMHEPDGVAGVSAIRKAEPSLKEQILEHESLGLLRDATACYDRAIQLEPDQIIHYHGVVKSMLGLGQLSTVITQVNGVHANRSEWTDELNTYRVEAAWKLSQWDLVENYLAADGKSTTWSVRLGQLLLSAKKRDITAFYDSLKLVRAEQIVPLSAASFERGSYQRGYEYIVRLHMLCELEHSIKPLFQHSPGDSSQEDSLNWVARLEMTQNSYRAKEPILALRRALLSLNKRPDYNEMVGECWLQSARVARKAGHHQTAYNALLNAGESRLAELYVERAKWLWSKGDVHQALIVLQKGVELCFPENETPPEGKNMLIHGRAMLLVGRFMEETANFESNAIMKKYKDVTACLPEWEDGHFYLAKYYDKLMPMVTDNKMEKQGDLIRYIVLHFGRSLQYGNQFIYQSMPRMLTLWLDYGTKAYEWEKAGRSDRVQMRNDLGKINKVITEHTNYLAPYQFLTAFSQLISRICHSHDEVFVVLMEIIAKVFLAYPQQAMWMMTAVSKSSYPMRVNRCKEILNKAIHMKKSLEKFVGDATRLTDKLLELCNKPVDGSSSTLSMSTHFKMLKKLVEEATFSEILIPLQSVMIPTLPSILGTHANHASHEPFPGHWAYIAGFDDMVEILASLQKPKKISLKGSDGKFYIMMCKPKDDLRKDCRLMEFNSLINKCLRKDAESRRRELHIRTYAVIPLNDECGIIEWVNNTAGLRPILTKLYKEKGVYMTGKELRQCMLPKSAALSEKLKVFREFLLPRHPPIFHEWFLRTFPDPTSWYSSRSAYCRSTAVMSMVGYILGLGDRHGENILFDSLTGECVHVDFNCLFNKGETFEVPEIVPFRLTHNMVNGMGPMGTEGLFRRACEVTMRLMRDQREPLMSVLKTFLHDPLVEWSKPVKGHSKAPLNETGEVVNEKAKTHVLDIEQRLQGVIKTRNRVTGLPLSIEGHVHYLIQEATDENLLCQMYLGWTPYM
ATR, sequence (Q8WXE1 whole entry partner): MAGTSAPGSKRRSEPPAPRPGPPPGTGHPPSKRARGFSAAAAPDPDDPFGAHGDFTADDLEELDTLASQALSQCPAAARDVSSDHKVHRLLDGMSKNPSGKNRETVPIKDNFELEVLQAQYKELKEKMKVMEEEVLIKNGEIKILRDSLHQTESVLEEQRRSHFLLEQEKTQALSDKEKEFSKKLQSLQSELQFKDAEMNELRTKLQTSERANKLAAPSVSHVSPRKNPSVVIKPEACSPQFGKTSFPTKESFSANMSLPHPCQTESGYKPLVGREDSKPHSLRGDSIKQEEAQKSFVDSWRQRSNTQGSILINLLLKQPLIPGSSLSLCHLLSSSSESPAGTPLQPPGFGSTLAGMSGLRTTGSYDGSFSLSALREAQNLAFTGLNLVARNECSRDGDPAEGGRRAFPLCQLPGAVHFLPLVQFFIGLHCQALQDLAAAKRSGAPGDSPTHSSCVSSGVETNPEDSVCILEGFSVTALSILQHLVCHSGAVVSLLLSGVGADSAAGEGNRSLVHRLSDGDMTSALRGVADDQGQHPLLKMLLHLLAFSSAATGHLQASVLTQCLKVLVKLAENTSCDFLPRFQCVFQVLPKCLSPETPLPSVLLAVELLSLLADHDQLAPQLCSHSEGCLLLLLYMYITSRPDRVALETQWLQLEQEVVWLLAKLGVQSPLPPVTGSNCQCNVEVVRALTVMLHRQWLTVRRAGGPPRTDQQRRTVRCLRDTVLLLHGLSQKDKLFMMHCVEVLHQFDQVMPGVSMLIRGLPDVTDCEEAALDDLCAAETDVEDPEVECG

COCc1ccc(-c2ccc3ncc(C(N)=O)c(N[C@H](C)C4CCOCC4)c3c2)cn1 [AZ31, 6-[6-(methoxymethyl)-3-pyridinyl]-4-([(1R)-1-(tetrahydro-2H-pyran-4-yl)ethyl]amino)-3-quinolinecarboxamide]
Block of phosphorylation of ATM targets ([1]; p53-S15, KAP1-S824, ATM S1981): effectively blocked phosphorylation | Potency compared to KU-60019 in blocking ATM target phosphorylation ([1]; lanes 2–6): at least 10 fold | Radiosensitization by colony-forming ability (human glioma T98G cells): radiosensitized cells to a similar extent as KU-60019 | Radiosensitization of GL261 tumors (GL261 orthotopic glioma; administered orally, prolonged low radiation dose treatment schedule): unable to significantly radiosensitize tumors

CNC(=O)c1ccc(-c2cnc3cnc(-c4ccccc4)cn23)cc1 [AZ32]
Sensitivity to AZ32 and radiation by CFA [2]: more sensitive to AZ32 and radiation compared to mutant p53 cells | Triple+ cells (mitotic catastrophe) of all cells (mouse GL261 glioma cells; AZ32 3 µM and radiation 2 Gy): 4% | Mitotic catastrophe in AZ32+IR over IR alone (mouse GL261 glioma cells; AZ32 3 µM, 2 Gy): 4 fold | Sensitivity of U87/shp53 cells to AZ32 radiosensitization relative to parental cells (U87/shp53 cells [3]): 2–4 fold | Radiosensitization of human glioma cell line panel [4]: all radiosensitized in vitro | Aberrant mitoses and polyploidy cells on addition of AZ32 before IR [5]: almost a doubling of aberrant mitoses and polyploidy cells | Block of phosphorylation of p53 and KAP-1 after radiation [6]: blocked the phosphorylation of p53 and KAP-1 after radiation | Radiation toxicity [7]: did not notice any radiation toxicity | Cell permeability (Cell permeability): high cell permeability | Survival of mice, AZ32 in combination with radiation [8]: survived much longer than mice in the radiation alone or AZ32 alone groups | Aberrant mitoses in shp53 cells relative to parental cells (U87/shp53 cells [9]): 4.2 fold and ~ 4 fold | Enhancement of BBB penetration over AZ31 [10]: 8.7 fold | Radiosensitization in radiosurvival colony-forming assay (mouse GL261 cells): became more radiosensitive | Selectivity over ATR (ATR): adequate selectivity over ATR | Survival versus radiation alone (GL261 orthotopic glioma; AZ32 200 mg/kg p.o. QD, whole-head 137-Cs irradiation 4×2.5 Gy): significantly (p = 0.019) prolonged the survival | IC50 (pS1981ATM): 310 nM

C[C@@H]1CN(CC(=O)Nc2ccc3c(c2)Cc2cccc(-c4cc(=O)cc(N5CCOCC5)o4)c2S3)C[C@H](C)O1 [KU-60019, reference compound]
Radiosensitization of GL261 tumors (GL261 orthotopic glioma; administered intra-tumorally by CED immediately prior to radiation): radiosensitized by KU-60019 (p = 0.0001)
